Results on two molecules are retold here after ChEMBL document CHEMBL1212840, “Lysine N(epsilon)-trimethylation, a tool for improving the selectivity of antimicrobial peptides” (J Med Chem, 2010).

Series [1] can be described thus: Selectivity index, ratio of IC50 for sheep erythrocyte to LC50 for Leishmania donovani MHOM/SD/001S-2D promastigotes. The method, boiled down:
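SI = HC50/LC50. For HC50, washed sheep erythrocytes at 2 × 10^7 cells/mL in Hank's are exposed to peptide for 4 h at 37 °C. Hemoglobin in the supernatant is read at 550 nm; 0.1% Triton X-100 gives full lysis, and HC50 is 50% release.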

The nature of series [2]: Selectivity index, ratio of IC50 for sheep erythrocyte to LC50 for Leishmania pifanoi MHOM/VE/60/LTrod amastigotes. The method, boiled down: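 SI = HC50/LC50. HC50 comes from sheep erythrocytes (2 × 10^7 cells/mL in Hank's, 4 h, 37 °C, hemoglobin at 550 nm, 0.1% Triton X-100 as full lysis). For LC50, L. pifanoi axenic amastigotes at 2 × 10^7/mL in Hank's + 20 mM glucose get peptide for 4 h at 32 °C. An aliquot is then regrown in complete medium for 96 h at 32 °C.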

In series [3] the test system is Leishmania donovani. Description: Antileishmanial activity against Leishmania donovani MHOM/SD/001S-2D promastigotes after 72 hrs by MTT assay. It is filed as functional, organism-based. The method, boiled down: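 L. donovani promastigotes (strain MHOM/SD/00/1S-2D) are harvested at late exponential phase and washed in Hank's + 20 mM D-glucose, pH 7.2. They are treated with peptide at 2 × 10^7 parasites/mL for 4 h at 26 °C. A 20 μL aliquot then goes into complete medium for 72 h at 26 °C to let survivors proliferate. LC50 is 50% inhibition of proliferation. Triplicates, repeated at least twice.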
A general note: Tetrazolium dyes change colour on reduction, which living cells bring about.

Series [4] has as its system Leishmania pifanoi. Description: Antileishmanial activity against Leishmania pifonoi MHOM/VE/60/LTrod promastigotes after 72 hrs by MTT assay. The format is functional, organism-based.
Series [5] is described as follows: Toxicity in sheep erythrocyte assessed as hemolysis. The format is cell-based, Ovis aries. The following applies: sheep erythrocytes. A digest of the protocol:
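Washed sheep erythrocytes at 2 107 cells/mL in Hank's medium were exposed to peptide for 4 h at 37 °C, then spun (5 min, 4 °C). Hemoglobin in the supernatant was read at 550 nm. HC50 is the peptide concentration releasing 50% of the hemoglobin freed by 0.1% Triton X-100.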

For the next series, the system named is Staphylococcus aureus. Description: Antimicrobial activity against Staphylococcus aureus CECT 240 by turbidimetry. The format is functional.
The test system of another series is Acinetobacter baumannii. Put plainly: Antimicrobial activity against Acinetobacter baumannii ATCC 19606 ATCC 19606 by turbidimetry. The format is functional.
Series [6] in a line: Selectivity index, ratio of HC50 for sheep erythrocyte to MIC50 for Staphylococcus aureus CECT 240. It is filed as functional.
A short description of series [7]: Selectivity index, ratio of HC50 for sheep erythrocyte to MIC50 for Acinetobacter baumannii ATCC 19606 ATCC 19606. It is filed as functional.
For series [8], the system named is Leishmania pifanoi. Put plainly: Antileishmanial activity against Leishmania pifonoi MHOM/VE/60/LTrod amastigotes after 4 hrs by MTT assay.
Series [9] relates to Leishmania donovani. Put plainly: Antileishmanial activity against Leishmania donovani MHOM/SD/001S-2D promastigotes after 4 hrs by MTT assay.

Square brackets hold non-standard residues; d marks the D form. Peptide text beside a SMILES is read from it. Lys(Me3) = C[N+](C)(C)CCCC[C@H](N)C(=O)O

One may read the LC50 as the concentration lethal to half of the exposed cells or organisms. A low value points to greater toxicity. Broadly, the HC50 is the concentration giving 50% haemolysis. A word on the MIC50: it is an inhibitory concentration at the 50% level, which refers to growth in some studies and to a panel of isolates in others. The low end stands for higher susceptibility, the high end for lower susceptibility. The IC50 is the concentration needed to halve the response being measured. A higher IC50 goes with weaker potency in that assay.

In the case of `CC[C@H](C)[C@H](NC(=O)[C@H](CCCCN)NC(=O)[C@H](CCCC[N+](C)(C)C)NC(=O)[C@H](Cc1ccccc1)NC(=O)[C@H](CC(C)C)NC(=O)[C@H](CCCCN)NC(=O)[C@H](Cc1c[nH]c2ccccc12)NC(=O)[C@@H](N)CCCCN)C(=O)NCC(=O)N[C@@H](C)C(=O)N[C@H](C(=O)N[C@@H](CC(C)C)C(=O)N[C@@H](CCCCN)C(=O)N[C@H](C(=O)N[C@@H](CC(C)C)C(N)=O)C(C)C)C(C)C.[Cl-]` (H-KWKLF[Lys(Me3)]KIGAVLKVL-NH2), the “Selectivity Index” value came to 92.7 in series [1], 9.6 in series [2], 34.3 in series [6] and 112.2 in series [7]. Moreover, the LC50 with Leishmania donovani [3] stood at 1.7 µM; in the series with Leishmania pifanoi [4] it was 16.3 µM. In addition, in series [5], the HC50 was 158 µM. For the same molecule, the MIC50 against Staphylococcus aureus came out at 4.6 µM; against Acinetobacter baumannii, 1.4 µM. Further, the IC50 in the series with Leishmania pifanoi [8] worked out at 13.4 µM; in the series with Leishmania donovani [9], 3.7 µM.

In the case of `CC[C@H](C)[C@H](NC(=O)[C@H](CCCCN)NC(=O)[C@H](CCCC[N+](C)(C)C)NC(=O)[C@H](Cc1ccccc1)NC(=O)[C@H](CC(C)C)NC(=O)[C@H](CCCC[N+](C)(C)C)NC(=O)[C@H](Cc1c[nH]c2ccccc12)NC(=O)[C@@H](N)CCCCN)C(=O)NCC(=O)N[C@@H](C)C(=O)N[C@H](C(=O)N[C@@H](CC(C)C)C(=O)N[C@@H](CCCCN)C(=O)N[C@H](C(=O)N[C@@H](CC(C)C)C(N)=O)C(C)C)C(C)C.[Cl-].[Cl-]` (H-KW[Lys(Me3)]LF[Lys(Me3)]KIGAVLKVL-NH2), the “Selectivity Index” value in series [1] is listed as 17.4; in [2], 7.1; in series [6], 18.9; in series [7], 58.6. The LC50 with Leishmania donovani [3] worked out at 6.7 µM; with Leishmania pifanoi [4], 16.5 µM. Also, in series [5], the HC50 came to 117 µM. Besides, the MIC50 in the series with Staphylococcus aureus was 6.2 µM; against Acinetobacter baumannii, 2 µM. The IC50 in the series with Leishmania pifanoi [8] was 7.4 µM; in the series with Leishmania donovani [9] it was 5.1 µM.
